# In ChEMBL document CHEMBL1149770, “Synthesis and antimicrobial studies of novel dichlorofluorophenyl containing aminotriazolothiadiazines” (2008):
# Legend:
# Talaromyces marneffei [1] = assay: Antifungal activity against Penicillium marneffei after 48 hrs […]; type: functional
# Aspergillus flavus [2] = assay: Antifungal activity against Aspergillus flavus assessed as inhibition zone diameter […] by agar dilution method; type: functional
# In short: (§1)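 Compounds in DMSO placed in punched wells on Sabouraud agar (peptone, glucose, agar, pH 5.7) lawned with saline spore suspension. Plates pre-dried 1 h at 37 °C. Controls in triplicate, incubation at 37 °C for 3-4 days, then inhibition zone diameter read in mm. Amphotericin B reference.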
# [3] = system: Trichophyton mentagrophytes; assay: Antifungal activity against Trichophyton mentagrophytes assessed as inhibition zone diameter […] by agar dilution method; type: functional; in short: as §1
# Staphylococcus aureus [4] = assay: Antibacterial activity against Staphylococcus aureus ATCC 25923 after 24 hrs by broth dilution technique; type: functional; details: ATCC 25923, 24 h
# In short: (§2)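 MIC by broth dilution in nutrient broth with logarithmic serial twofold dilutions of compound. Inoculum approx. 5×10^5 c.f.u actively dividing bacteria. Incubated 24 h at 37 °C, growth monitored visually and spectrophotometrically. MIC taken as the lowest concentration (highest dilution) arresting growth. Ciprofloxacin reference.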
# [5] = system: Trichophyton mentagrophytes; assay: Antifungal activity against Trichophyton mentagrophytes after 48 hrs […]; type: functional
# Escherichia coli = assay: Antibacterial activity against Escherichia coli ATCC 25922 after 24 hrs by broth dilution technique; type: functional; details: ATCC 25922, 24 h; in short: as §2
# Pseudomonas aeruginosa [6] = assay: Antibacterial activity against Pseudomonas aeruginosa ATCC 27853 assessed as inhibition zone diameter after 24 hrs […]; type: functional
# In short: (§3)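 Disc diffusion on nutrient agar. Inoculum 1-2 × 10^7 c.f.u/ml (0.5 McFarland) spread over the plate surface. Sterile 6.25 mm filter-paper discs soaked in a known concentration of compound. Solvent and growth controls included. Plates incubated inverted 24 h at 37 °C, then inhibition zone diameter measured in mm. Ciprofloxacin reference.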
# Streptococcus pyogenes [7] = assay: Antibacterial activity against Streptococcus pyogenes after 24 hrs by broth dilution technique; type: functional; in short: as §2
# Streptococcus pyogenes [8] = assay: Antibacterial activity against Streptococcus pyogenes assessed as inhibition zone diameter after 24 hrs by disc diffusion method
# Talaromyces marneffei [9] = assay: Antifungal activity against Penicillium marneffei assessed as inhibition zone diameter […] by agar dilution method; type: functional; in short: as §1
# Aspergillus fumigatus [10] = assay: Antifungal activity against Aspergillus fumigatus assessed as inhibition zone diameter […] by agar dilution method; type: functional; in short: as §1
# Aspergillus flavus [11] = assay: Antifungal activity against Aspergillus flavus after 48 hrs […]; type: functional
# Klebsiella pneumoniae [12] = assay: Antibacterial activity against Klebsiella pneumoniae assessed as inhibition zone diameter after 24 hrs […]; type: functional; in short: as §3
# Staphylococcus aureus [13] = assay: Antibacterial activity against Staphylococcus aureus ATCC 25923 assessed as inhibition zone diameter after 24 hrs […]; type: functional; in short: as §3
# Candida albicans [14] = assay: Antifungal activity against Candida albicans after 48 hrs […]; type: functional
# Klebsiella pneumoniae [15] = assay: Antibacterial activity against Klebsiella pneumoniae after 24 hrs by broth dilution technique; type: functional; in short: as §2
# Pseudomonas aeruginosa [16] = assay: Antibacterial activity against Pseudomonas aeruginosa ATCC 27853 after 24 hrs by broth dilution technique; type: functional; details: ATCC 27853, 24 h; in short: as §2
# Candida albicans [17] = assay: Antifungal activity against Candida albicans assessed as inhibition zone diameter […] by agar dilution method; type: functional; in short: as §1
# Aspergillus fumigatus [18] = assay: Antifungal activity against Aspergillus fumigatus after 48 hrs […]; type: functional
Compound,MIC (Talaromyces marneffei [1]),inhibition zone (IZ) (Aspergillus flavus [2]),inhibition zone (IZ) [3],MIC (Staphylococcus aureus [4]),MIC [5],MIC (Escherichia coli),inhibition zone (IZ) (Pseudomonas aeruginosa [6]),MIC (Streptococcus pyogenes [7]),inhibition zone (IZ) (Streptococcus pyogenes [8]),inhibition zone (IZ) (Talaromyces marneffei [9]),inhibition zone (IZ) (Aspergillus fumigatus [10]),MIC (Aspergillus flavus [11]),inhibition zone (IZ) (Klebsiella pneumoniae [12]),inhibition zone (IZ) (Staphylococcus aureus [13]),MIC (Candida albicans [14]),MIC (Klebsiella pneumoniae [15]),MIC (Pseudomonas aeruginosa [16]),inhibition zone (IZ) (Candida albicans [17]),MIC (Aspergillus fumigatus [18])
Cc1cccc(C)c1NC1=Nn2c(nnc2-c2cc(F)c(Cl)cc2Cl)SC1,12.5 µg/mL,24 mm,19 mm,6.25 µg/mL,6.25 µg/mL,12.5 µg/mL,15 mm,6.25 µg/mL,21 mm,12 mm,10 mm,6.25 µg/mL,12 mm,23 mm,12.5 µg/mL,12.5 µg/mL,6.25 µg/mL,15 mm,25 µg/mL
Nn1c(SCC(=O)Nc2ccc(Cl)cc2)nnc1-c1cc(F)c(Cl)cc1Cl,12.5 µg/mL,10 mm,8 mm,12.5 µg/mL,25 µg/mL,12.5 µg/mL,18 mm,25 µg/mL,10 mm,17 mm,15 mm,25 µg/mL,12 mm,17 mm,12.5 µg/mL,12.5 µg/mL,12.5 µg/mL,12 mm,12.5 µg/mL
Nn1c(SCC(=O)Nc2cc(Cl)c(Cl)cc2Cl)nnc1-c1cc(F)c(Cl)cc1Cl,6.25 µg/mL,25 mm,19 mm,6.25 µg/mL,6.25 µg/mL,6.25 µg/mL,30 mm,6.25 µg/mL,25 mm,23 mm,21 mm,6.25 µg/mL,21 mm,22 mm,6.25 µg/mL,6.25 µg/mL,6.25 µg/mL,20 mm,6.25 µg/mL
Cc1ccc(NC(=O)CSc2nnc(-c3cc(F)c(Cl)cc3Cl)n2N)cc1,6.25 µg/mL,22 mm,18 mm,6.25 µg/mL,6.25 µg/mL,6.25 µg/mL,31 mm,6.25 µg/mL,22 mm,23 mm,20 mm,6.25 µg/mL,20 mm,25 mm,6.25 µg/mL,6.25 µg/mL,6.25 µg/mL,18 mm,6.25 µg/mL
Cc1ccc(NC2=Nn3c(nnc3-c3cc(F)c(Cl)cc3Cl)SC2)cc1,6.25 µg/mL,19 mm,17 mm,6.25 µg/mL,6.25 µg/mL,6.25 µg/mL,29 mm,6.25 µg/mL,23 mm,23 mm,20 mm,6.25 µg/mL,21 mm,21 mm,6.25 µg/mL,6.25 µg/mL,6.25 µg/mL,18 mm,6.25 µg/mL
COc1ccc(NC2=Nn3c(nnc3-c3cc(F)c(Cl)cc3Cl)SC2)cc1,> 100 µg/mL,18 mm,13 mm,6.25 µg/mL,12.5 µg/mL,> 100 µg/mL,15 mm,12.5 µg/mL,16 mm,,12 mm,6.25 µg/mL,12 mm,22 mm,6.25 µg/mL,12.5 µg/mL,25 µg/mL,19 mm,12.5 µg/mL
